One experiment relates to HEK293. The experiment is described as follows: Induction of cell proliferation of HEK293 cells assessed as proliferation rate at 100 uM measured up to 72 hrs by MTT assay. Type of experiment: functional. The note with it: Homo sapiens, HEK293, 72 h; read-out: Activity. In general terms: Formazan colour is commonly taken as a measure of viable cells.
Experiment [1] concerns PBL. The experiment is described as follows: Immunostimulatory activity in human PBL assessed as increase in cell proliferation […] after 72 hrs by MTT assay relative to control. It is filed as functional. An outline of the steps: (§1)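 Ficoll-isolated human PBLs were plated at 2.5×10^6 cells/mL in RPMI-1640 at 37 °C, 5% CO2. After 3 h they were treated with 0, 10, 20, 50 or 100 µM compound in DMSO, with Con A at 1–20 µg/mL as reference mitogen. MTT was added at 72 h for 4 h, and formazan dissolved in DMSO was read at 570 nm. Proliferative index was taken as fold over untreated control, from three independent experiments.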

Experiment [2] relates to PBL. The experiment is described as follows: Ex-vivo induction of IL-23 production in human PBL at 100 uM after 72 hrs by ELISA. It is filed as functional, cell-based. Summed up:
(§2)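 Human PBLs were isolated from heparinized venous blood of consenting volunteers aged 18–60 y on Ficoll-hypaque (1.077 g/mL). They were seeded at 5×10^5 cells/well in RPMI-1640, exposed to compound in DMSO, and held 72 h at 37 °C, 5% CO2. Supernatants were taken after centrifugation at 240 × g, and IL-2, IL-12 and IL-23 were measured by ELISA, in triplicate.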
A general note: An ELISA detects its analyte on a solid surface through an enzyme-linked reagent.

For experiment [3], the system named is PBL. The experiment is described as follows: Ex-vivo induction of IL-12 production in human PBL at 100 uM after 72 hrs by ELISA. Type of experiment: functional, cell-based. Summed up: as §2
In experiment [4] the test system is PBL. The experiment is described as follows: Immunostimulatory activity in human PBL assessed as increase in cell proliferation after 72 hrs by MTT assay. It is filed as functional, cell-based. Summed up: as §1
Experiment [5] in a line: Immunostimulatory activity in Swiss albino mouse splenocytes assessed as increase in proliferation at 100 uM after 72 hrs by MTT assay relative to ConA. It is filed as functional, Splenocyte. Summed up:
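Splenocytes came from Swiss albino mice (23–25 g, 12 weeks). Erythrocytes were lysed in NH4Cl/KHCO3/EDTA buffer, pH 7.4. Cells were plated at 2.5×10^6 cells/mL in RPMI-1640 at 37 °C, 5% CO2, and compound (0–100 µM in DMSO) was added after 3 h. After 72 h, MTT was added for 4 h and formazan dissolved in DMSO was read at 570 nm. Con A (1–20 µg/mL) served as reference, and the index was expressed as fold over untreated control (1.0).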

The subject of experiment [6] is PBL. The experiment is described as follows: Ex-vivo induction of IL-2 production in human PBL at 100 uM after 72 hrs by ELISA relative to control. Type of experiment: functional. Summed up: as §2
Experiment [7] relates to PBL. The experiment is described as follows: Ex-vivo induction of IL-2 production in human PBL at 100 uM after 72 hrs by ELISA (reference value: 328 pg/ml). It is filed as functional. An outline of the steps:
as §2

Experiment [8] deals with Prostaglandin G/H synthase 1 (Homo sapiens) (UniProt P23219). The experiment is described as follows: Inhibition of COX1 in human PBL after 72 hrs by colorimetric method. The note with it: concentration not given here.
A further experiment relates to Chorioallantoic membrane. The experiment is described as follows: Pro-angiogenic activity in chicken chorioallantoic membrane assessed as dense blood vessel formation by measuring microvascular density at 20 uM after 12 days. It is filed as functional. To be noted: Gallus gallus.
The test system of another experiment is Cornea. The experiment is described as follows: Pro-angiogenic activity in rat cornea assessed as vascularization by measuring microvascular density at 20 ug after overnight incubation. It is filed as functional.

Calls of active or inactive are those of the source. The rule behind the calls is not given here.

Sequence of Prostaglandin G/H synthase 1 (Homo sapiens) (P23219 whole entry): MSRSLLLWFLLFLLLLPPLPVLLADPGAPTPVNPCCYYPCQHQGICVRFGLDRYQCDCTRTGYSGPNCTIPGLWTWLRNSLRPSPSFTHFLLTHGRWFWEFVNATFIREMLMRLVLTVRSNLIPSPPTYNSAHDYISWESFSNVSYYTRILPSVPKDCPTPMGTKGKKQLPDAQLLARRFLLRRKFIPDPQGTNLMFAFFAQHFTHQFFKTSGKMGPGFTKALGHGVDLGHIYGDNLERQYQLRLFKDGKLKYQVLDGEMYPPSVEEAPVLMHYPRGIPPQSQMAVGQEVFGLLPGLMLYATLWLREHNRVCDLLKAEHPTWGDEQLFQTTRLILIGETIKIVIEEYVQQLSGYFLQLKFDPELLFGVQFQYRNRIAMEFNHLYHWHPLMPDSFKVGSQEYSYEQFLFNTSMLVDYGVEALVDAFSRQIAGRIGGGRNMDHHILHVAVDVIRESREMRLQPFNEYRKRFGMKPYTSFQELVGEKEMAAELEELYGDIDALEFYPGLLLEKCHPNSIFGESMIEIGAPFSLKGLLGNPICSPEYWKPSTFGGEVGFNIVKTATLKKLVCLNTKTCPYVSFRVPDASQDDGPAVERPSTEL

As to `COc1ccc(C2ON=C(c3ccc(Cl)cc3)C2C(=O)c2ccc(O)c(C(=O)O)c2)cc1` (configuration not stated), in the experiment with HEK293, the growth at 100 µM was found to be 11%. Moreover, the outcome with PBL [1] was inactive.
As for `O=C(O)c1cc(C(=O)C2C(c3cccc(Cl)c3)=NOC2c2ccc(Br)cc2)ccc1O` (configuration not stated), the growth at 100 µM with HEK293 is 12%. For the same molecule, the outcome with PBL [1] was inactive.
On the same counts, the results for `O=C(O)c1cc(C(=O)C2C(c3ccc(Cl)cc3)=NOC2c2ccc(Cl)cc2)ccc1O` (configuration not stated) are 9% and “inactive”.
The matching figures for `O=C(O)c1cc(C(=O)C2C(c3cccc(Cl)c3)=NOC2c2cccc(Cl)c2)ccc1O` (configuration not stated): 42% and “Active”.
As to `O=C(O)c1cc(C(=O)C2C(c3cccc(Cl)c3)=NOC2c2ccc(O)cc2)ccc1O` (configuration not stated), the growth at 100 µM in the experiment with HEK293 turned out to be 0%. In addition, the outcome with PBL [1] was inactive.
One may read the inhibition as the drop in the measured response relative to a control, in per cent. Read a low inhibition as a weak effect. As for `COc1ccc(C2=NOC(c3cccc(Cl)c3)C2C(=O)c2ccc(O)c(C(=O)O)c2)cc1` (configuration not stated), the outcome in the experiment on PBL [2] and in the experiment with PBL [3] was inactive. Moreover, in the experiment on HEK293, the growth at 100 µM came to 73%. The Activity entry was “Dose-dependent effect” in the experiment on PBL [4] and 1460 pg/mL with PBL [7]. Besides, the figures for the “fold change (FC)” value (with PBL [1]; in [5]; in the experiment with PBL [6]) were 1.25, 1.2 and 4, respectively. In addition, the inhibition in experiment [8] is 39%. Further, the outcome in the experiment on Chorioallantoic membrane and in the experiment on Cornea was Active.
Regarding `O=C(O)c1cc(C(=O)C2C(c3ccc(Cl)cc3)=NOC2c2ccc(Br)cc2)ccc1O` (configuration not stated), in the experiment with HEK293, the growth at 100 µM is 6%. The result in the experiment on PBL [1] was inactive.
`COc1ccc(C2=NOC(c3ccc(O)cc3)C2C(=O)c2ccc(O)c(C(=O)O)c2)cc1` (configuration not stated): in the experiment with HEK293, the growth at 100 µM came to 8%.
The same measure, in the same setting: next, `COc1ccc(C2=NOC(c3ccccc3)C2C(=O)c2ccc(O)c(C(=O)O)c2)c(OC)c1` (configuration not stated): 0%.
As to `COc1ccc(C2ON=C(c3cccc(Cl)c3)C2C(=O)c2ccc(O)c(C(=O)O)c2)cc1` (configuration not stated), in the experiment with HEK293, the growth at 100 µM was determined as 9%. Moreover, in the experiment on PBL [1], the outcome was inactive.
